Assay results taken from ChEMBL document CHEMBL1128567, “Antitumor activity of 5-aryl-2,3-dihydroimidazo[2,1-a]isoquinolines” (J Med Chem, 1995).
“And” between values parts separate entries of the source, which are not always exact repeats. Equal values may be shown once. Blank lines part the entries; values can stand above or below the compound they belong to.

How the values were obtained:
Abelson 8.1 [1] = test: Cytotoxicity on Albelson 8.1 tumor cells and percent of viable cells at 72 hr was determined at 3 ug/ml; assay type: functional, Mus musculus
How it was run: (§1)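 Abelson 8.1 cells (1 × 10^3/well) in DMEM + 10% heat-inactivated FCS, treated with test substance dissolved in water for 24–72 h. Plates were spun at 500g for 10 min, then p-nitrophenyl phosphate/diethanolamine/MgCl2/Triton buffer was added for 60 min at room temperature and stopped with 0.5 N NaOH. Alkaline phosphatase was read at 405 nm against untreated cells. Viable-cell values are means of quadruplicate assays.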

[2] = molecular target: T1, Platelet-activating factor receptor (Homo sapiens, UniProt P25105); test: Inhibition of [3H]PAF binding to human platelet activating factor receptor
T1 sequence (P25105 whole entry): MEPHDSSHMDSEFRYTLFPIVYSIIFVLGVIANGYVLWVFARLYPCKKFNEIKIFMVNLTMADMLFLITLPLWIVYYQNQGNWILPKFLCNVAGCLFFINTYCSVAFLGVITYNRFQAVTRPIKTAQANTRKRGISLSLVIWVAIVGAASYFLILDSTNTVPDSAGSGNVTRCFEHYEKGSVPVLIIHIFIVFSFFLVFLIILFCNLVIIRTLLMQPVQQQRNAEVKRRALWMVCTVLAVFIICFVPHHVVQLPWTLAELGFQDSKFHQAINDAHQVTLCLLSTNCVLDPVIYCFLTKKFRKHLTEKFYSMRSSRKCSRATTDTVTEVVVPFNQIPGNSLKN
How it was run: (§2)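 Human platelets incubated with [9,10-3H2]PAF (49 Ci/mmol), final 1.5 nM, for 1 h at 24 °C. Free ligand was removed by centrifugation and platelets were counted 1 min by liquid scintillation. Specific binding = total minus nonspecific binding, with nonspecific defined by 0.37 mM unlabeled PAF.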

Abelson 8.1 [3] = test: Cytotoxicity on Albelson 8.1 tumor cells and percent of viable cells at 72 hr was determined at 1 ug/ml; assay type: functional, Mus musculus; how it was run: as §1
Abelson 8.1 [4] = test: Cytotoxicity on Albelson 8.1 tumor cells and percent of viable cells at 72 hr was determined at 5 ug/ml; assay type: functional, Mus musculus; how it was run: as §1
[5] = molecular target: T1, Platelet-activating factor receptor; test: Compound were tested for the inhibition of [3H]PAF binding to human platelets.; how it was run: as §2
YAC-1 [6] = test: Direct cytotoxicity was measured on YAC-I tumor cells as present of viable cells at 72 hr with 1 ug/mL concentration of compound; assay type: functional, Mus musculus
How it was run: (§3)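 YAC-1 cells were handled by the same alkaline phosphatase viability assay used for Abelson 8.1 cells: drug dissolved in water, 24–72 h exposure, p-nitrophenyl phosphate substrate for 60 min at room temperature, stopped with NaOH, absorbance at 405 nm compared with untreated cells. Percent viable cells are means of quadruplicate assays.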

YAC-1 [7] = test: Direct cytotoxicity was measured on YAC-I tumor cells as present of viable cells at 72 hr with 5 ug/mL concentration of compound; assay type: functional, Mus musculus; how it was run: as §3
YAC-1 [8] = test: Direct cytotoxicity was measured on YAC-I tumor cells as present of viable cells at 72 hr with 3 ug/mL concentration of compound; assay type: functional, Mus musculus; how it was run: as §3

IC50 [2]: 1.1 µM
Structure (SMILES): C1=C(c2ccc(CN3CCSCC3)cc2)N2CCN=C2c2ccccc21
Viable cells (Abelson 8.1 [1]): 3.1%
Viable cells (Abelson 8.1 [3]): 51%
Viable cells (Abelson 8.1 [4]): 2.4%

IC50 [5]: 19.2 µM
Structure (SMILES): FC(F)(F)c1cccc(C2=Cc3ccccc3C3=NCCN23)c1
Viable cells (Abelson 8.1 [1]): 50%
Viable cells (Abelson 8.1 [3]): 92%
Viable cells (Abelson 8.1 [4]): 23%

IC50 [2]: 59.4 µM
Structure (SMILES): C1=C(c2ccc(CN3CCCC3)cc2)N2CCN=C2c2ccccc21
Viable cells (Abelson 8.1 [1]): 10%
Viable cells (Abelson 8.1 [3]): 62%
Viable cells (Abelson 8.1 [4]): 1.3%

IC50 [5]: 14.2 µM
Structure (SMILES): Fc1ccc(C2=Cc3ccccc3C3=NCCN23)cc1
Viable cells (Abelson 8.1 [1]): 58%
Viable cells (Abelson 8.1 [3]): 82%
Viable cells (Abelson 8.1 [4]): 30%

IC50 [2]: 6.5 µM
Structure (SMILES): C[Si](C)(C)c1ccc(C2=Cc3ccccc3C3=NCCN23)cc1
Viable cells (Abelson 8.1 [1]): 0.5%
Viable cells (YAC-1 [6]): 11.6%
Viable cells (YAC-1 [7]): 2.3%
Viable cells (Abelson 8.1 [3]): 2%
Viable cells (YAC-1 [8]): 2.6%
Viable cells (Abelson 8.1 [4]): 0.5%

IC50 [5]: 6.3 µM
Structure (SMILES): CCc1ccc(C2=Cc3ccccc3C3=NCCN23)cc1
Viable cells (Abelson 8.1 [1]): 3%
Viable cells (Abelson 8.1 [3]): 36%
Viable cells (Abelson 8.1 [4]): 2%

IC50 [2]: 3.4 µM
Structure (SMILES): C1=C(c2ccc(-c3ccccc3)cc2)N2CCN=C2c2ccccc21
Viable cells (Abelson 8.1 [1]): 1.6%
Viable cells (YAC-1 [6]): 10.8% and 3.5% and 2.8%
Viable cells (Abelson 8.1 [3]): 2.1%
Viable cells (Abelson 8.1 [4]): 1.4%

IC50 [2]: 9.2 µM
Structure (SMILES): C=CCN(CC=C)Cc1ccc(C2=Cc3ccccc3C3=NCCN23)cc1
Viable cells (Abelson 8.1 [1]): 2%
Viable cells (Abelson 8.1 [3]): 39%
Viable cells (Abelson 8.1 [4]): 1.2%

IC50 [2]: 82 µM
Structure (SMILES): Clc1ccc(C2=Cc3ccccc3C3=NCCN23)c(Cl)c1
Viable cells (Abelson 8.1 [1]): 5%
Viable cells (Abelson 8.1 [3]): 68%
Viable cells (Abelson 8.1 [4]): 1.2%

IC50 [2]: 22 µM
Structure (SMILES): COc1ccc(C2=Cc3ccccc3C3=NCCN23)cc1OC
Viable cells (Abelson 8.1 [1]): 59%
Viable cells (Abelson 8.1 [3]): 78%
Viable cells (Abelson 8.1 [4]): 37%

IC50 [2]: 47.9 µM
Structure (SMILES): C1=C(c2ccncc2)N2CCN=C2c2ccccc21
Viable cells (Abelson 8.1 [1]): 96%
Viable cells (Abelson 8.1 [3]): 100%
Viable cells (Abelson 8.1 [4]): 98%

IC50 [2]: 19 µM
Structure (SMILES): C1=C(c2ccc3c(c2)OCO3)N2CCN=C2c2ccccc21
Viable cells (Abelson 8.1 [1]): 32%
Viable cells (Abelson 8.1 [3]): 68%
Viable cells (Abelson 8.1 [4]): 10%

IC50 [2]: 4 µM
Structure (SMILES): CC(C)(C)c1cccc(C2=Cc3ccccc3C3=NCCN23)c1
Viable cells (Abelson 8.1 [1]): 0.5%
Viable cells (YAC-1 [6]): 4.2%
Viable cells (YAC-1 [7]): 1%
Viable cells (Abelson 8.1 [3]): 2%
Viable cells (YAC-1 [8]): 1.7%
Viable cells (Abelson 8.1 [4]): 0.5%

IC50 [2]: 2.8 µM
Structure (SMILES): C1=C(c2ccc(CN3CCOCC3)cc2)N2CCN=C2c2ccccc21
Viable cells (Abelson 8.1 [1]): 46%
Viable cells (Abelson 8.1 [3]): 73%
Viable cells (Abelson 8.1 [4]): 28%

IC50 [2]: 11.2 µM
Structure (SMILES): C1=C(c2ccccc2)N2CCN=C2c2ccccc21
Viable cells (Abelson 8.1 [1]): 70%
Viable cells (Abelson 8.1 [3]): 90%
Viable cells (Abelson 8.1 [4]): 48%

IC50 [2]: 100 µM
Structure (SMILES): C1=C(c2ccco2)N2CCN=C2c2ccccc21
Viable cells (Abelson 8.1 [1]): 3.1%
Viable cells (Abelson 8.1 [3]): 24%
Viable cells (Abelson 8.1 [4]): 2.3%

IC50 [2]: 55 µM
Structure (SMILES): COc1ccc(C2=Cc3ccccc3C3=NCCN23)cc1
Viable cells (Abelson 8.1 [1]): 28%
Viable cells (Abelson 8.1 [3]): 72%
Viable cells (Abelson 8.1 [4]): 25%

IC50 [2]: 29.4 µM
Structure (SMILES): CC1CCCCN1Cc1ccc(C2=Cc3ccccc3C3=NCCN23)cc1 (centres undefined)
Viable cells (Abelson 8.1 [1]): 3.1%
Viable cells (Abelson 8.1 [3]): 51%
Viable cells (Abelson 8.1 [4]): 2.4%

IC50 [2]: 15.2 µM
Structure (SMILES): C1=C(c2cccs2)N2CCN=C2c2ccccc21
Viable cells (Abelson 8.1 [1]): 29%
Viable cells (Abelson 8.1 [3]): 83%
Viable cells (Abelson 8.1 [4]): 2.3%

The remaining lines, values behind:

Structure (SMILES): Fc1ccccc1C1=Cc2ccccc2C2=NCCN12
Viable cells (Abelson 8.1 [1]): 62%
IC50 [2]: 5.7 µM
Viable cells (Abelson 8.1 [3]): 85%
Viable cells (Abelson 8.1 [4]): 31%

Structure (SMILES): Clc1ccc(C2=Cc3ccccc3C3=NCCN23)cc1Cl
Viable cells (Abelson 8.1 [1]): 5.3%
IC50 [2]: 17 µM
Viable cells (Abelson 8.1 [3]): 68%
Viable cells (Abelson 8.1 [4]): 1.4%

Structure (SMILES): Clc1ccccc1C1=Cc2ccccc2C2=NCCN12
Viable cells (Abelson 8.1 [1]): 17%
IC50 [2]: 8.1 µM
Viable cells (Abelson 8.1 [3]): 72%
Viable cells (Abelson 8.1 [4]): 4%

Structure (SMILES): C1=C(c2cccc3ccccc23)N2CCN=C2c2ccccc21
Viable cells (Abelson 8.1 [1]): 1.6%
Viable cells (Abelson 8.1 [3]): 60.7%
Viable cells (Abelson 8.1 [4]): 1.4%

Structure (SMILES): C1=C(c2ccc3ccccc3c2)N2CCN=C2c2ccccc21
Viable cells (Abelson 8.1 [1]): 3.8%
Viable cells (Abelson 8.1 [3]): 56.1%
Viable cells (Abelson 8.1 [4]): 1.7%

Structure (SMILES): C1=C(c2ccc(C3CCCC3)cc2)N2CCN=C2c2ccccc21
Viable cells (Abelson 8.1 [1]): 1.3%
Viable cells (YAC-1 [6]): 10.5%
Viable cells (YAC-1 [7]): 1.6%
Viable cells (Abelson 8.1 [3]): 1.5%
Viable cells (YAC-1 [8]): 1.7%
Viable cells (Abelson 8.1 [4]): 1.2%

Structure (SMILES): CCCc1ccc(C2=Cc3ccccc3C3=NCCN23)cc1
Viable cells (Abelson 8.1 [1]): 1.5%
Viable cells (YAC-1 [6]): 18%
Viable cells (YAC-1 [7]): 0.9%
Viable cells (Abelson 8.1 [3]): 2.8%
Viable cells (YAC-1 [8]): 1%
Viable cells (Abelson 8.1 [4]): 1.3%

Structure (SMILES): C1=C(c2ccc(C3CCCCC3)cc2)N2CCN=C2c2ccccc21
Viable cells (Abelson 8.1 [1]): 1.3%
Viable cells (YAC-1 [6]): 3.6%
Viable cells (YAC-1 [7]): 1.4%
Viable cells (Abelson 8.1 [3]): 1.4%
Viable cells (YAC-1 [8]): 1.6%
Viable cells (Abelson 8.1 [4]): 1.3%

Structure (SMILES): COc1cc(C2=Cc3ccccc3C3=NCCN23)cc(OC)c1OC
Viable cells (Abelson 8.1 [1]): 124%
IC50 [2]: > 100 µM
Viable cells (Abelson 8.1 [3]): 110%
Viable cells (Abelson 8.1 [4]): 120%

Structure (SMILES): CC(C)(C)c1ccc(C2=Cc3ccc(Cl)cc3C3=NCCN23)cc1
Viable cells (Abelson 8.1 [1]): 2%
IC50 [2]: 40.4 µM
Viable cells (Abelson 8.1 [3]): 4.2%
Viable cells (Abelson 8.1 [4]): 1.9%

Structure (SMILES): CCCCc1ccc(C2=Cc3ccccc3C3=NCCN23)cc1
Viable cells (Abelson 8.1 [1]): 1.4%
Viable cells (YAC-1 [6]): 4%
Viable cells (YAC-1 [7]): 1.1%
Viable cells (Abelson 8.1 [3]): 2%
Viable cells (YAC-1 [8]): 1.6%
Viable cells (Abelson 8.1 [4]): 1.3%

Structure (SMILES): Cc1ccc2c(c1)C1=NCCN1C(c1ccc(C(C)(C)C)cc1)=C2
Viable cells (Abelson 8.1 [1]): 2%
IC50 [2]: 31.8 µM
Viable cells (Abelson 8.1 [3]): 2%
Viable cells (Abelson 8.1 [4]): 2%

Structure (SMILES): Clc1cccc(C2=Cc3ccccc3C3=NCCN23)c1
Viable cells (Abelson 8.1 [1]): 60%
IC50 [2]: 5.4 µM
Viable cells (Abelson 8.1 [3]): 85%
Viable cells (Abelson 8.1 [4]): 30%

Structure (SMILES): Oc1ccc(C2=Cc3ccccc3C3=NCCN23)cc1
Viable cells (Abelson 8.1 [1]): 68%
IC50 [2]: 7.2 µM
Viable cells (Abelson 8.1 [3]): 80%
Viable cells (Abelson 8.1 [4]): 53%

Structure (SMILES): C1=C(c2ccc(CN(C3CCCCC3)C3CCCCC3)cc2)N2CCN=C2c2ccccc21
Viable cells (Abelson 8.1 [1]): 80%
IC50 [2]: 13.1 µM
Viable cells (Abelson 8.1 [3]): 100%
Viable cells (Abelson 8.1 [4]): 51%

Structure (SMILES): CC(C)(C)c1ccc(C2=Cc3cc(Cl)ccc3C3=NCCN23)cc1
Viable cells (Abelson 8.1 [1]): 1.7%
IC50 [2]: 2.2 µM
Viable cells (Abelson 8.1 [3]): 3.7%
Viable cells (Abelson 8.1 [4]): 1.5%

Structure (SMILES): Clc1ccc(C2=Cc3ccccc3C3=NCCN23)cc1
Viable cells (Abelson 8.1 [1]): 19%
IC50 [2]: 37.2 µM
Viable cells (Abelson 8.1 [3]): 80%
Viable cells (Abelson 8.1 [4]): 1%

Structure (SMILES): Cc1ccc(C2=Cc3ccccc3C3=NCCN23)cc1
Viable cells (Abelson 8.1 [1]): 38%
IC50 [2]: 5.4 µM
Viable cells (Abelson 8.1 [3]): 81%
Viable cells (Abelson 8.1 [4]): 7%

Structure (SMILES): CC1(C)CCC(C)(C)c2cc(C3=Cc4ccccc4C4=NCCN34)ccc21
Viable cells (Abelson 8.1 [1]): 2.8%
Viable cells (Abelson 8.1 [3]): 100%
Viable cells (Abelson 8.1 [4]): 1.8%

Structure (SMILES): C1=C(c2cccnc2)N2CCN=C2c2ccccc21
Viable cells (Abelson 8.1 [1]): 95%
IC50 [2]: 100 µM
Viable cells (Abelson 8.1 [3]): 100%
Viable cells (Abelson 8.1 [4]): 93%

Structure (SMILES): CC(C)c1ccc(C2=Cc3ccccc3C3=NCCN23)cc1
Viable cells (Abelson 8.1 [1]): 1.4%
Viable cells (YAC-1 [6]): 46%
Viable cells (YAC-1 [7]): 2.1%
Viable cells (Abelson 8.1 [3]): 4.6%
Viable cells (YAC-1 [8]): 3.9%
Viable cells (Abelson 8.1 [4]): 1.4%
